The source made the active and inactive calls. How the calls were made is not given here.
How the values were obtained:
[1] = Terminal half life in CD-1 mouse at 10 mg/kg, iv and measured up to 24 hrs by LC/MS-MS analysis; type: ADME, organism-based; details: in vivo
Outline: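 Male CD1 mice, about 6–8 weeks old and 20–30 g, received 10 mg/kg IV in 0.1 M NaOH in PBS adjusted to pH 7–8.5, made fresh on the day of dosing. Three mice per cohort. Blood was taken from the dorsal metatarsal vein at 5, 15, 30 min and 1, 2, 4, 8, 12, 24 h into heparin tubes. Plasma was spun at 4 °C, stored at –75 °C and analysed by LC–MS/MS. For IV dosing Cmax = C0.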

[2] = target: T1, L-lactate dehydrogenase A chain (Homo sapiens, UniProt P00338); test: Inhibition of LDHA in human MIA PaCa-2 cells assessed as decrease in lactate production incubated for 2 hrs by lactate oxidase-coupled fluorescence based assay; type: cell-based
[3] = target: T1, L-lactate dehydrogenase A chain; test: Inhibition of LDHA in human A673 cells assessed as decrease in lactate production incubated for 2 hrs by lactate oxidase-coupled fluorescence based assay; type: cell-based
[4] = target: L-lactate dehydrogenase B chain (Homo sapiens) (UniProt P07195); test: Inhibition of recombinant human LDHB using sodium pyruvate as substrate preincubated for 5 mins followed by diaphorase/resazurin addition and measured after 20 mins by fluorescence based assay
L-lactate dehydrogenase B chain (Homo sapiens), sequence (P07195 2-334 limits assumed): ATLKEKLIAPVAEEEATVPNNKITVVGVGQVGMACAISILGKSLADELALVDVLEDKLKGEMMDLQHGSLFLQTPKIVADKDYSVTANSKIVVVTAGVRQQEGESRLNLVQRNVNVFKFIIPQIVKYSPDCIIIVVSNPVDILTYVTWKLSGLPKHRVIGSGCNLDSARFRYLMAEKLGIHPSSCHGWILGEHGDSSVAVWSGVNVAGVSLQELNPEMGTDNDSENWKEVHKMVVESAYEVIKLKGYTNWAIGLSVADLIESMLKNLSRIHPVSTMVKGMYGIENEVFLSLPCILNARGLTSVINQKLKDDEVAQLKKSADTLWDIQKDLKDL

Sus scrofa = species on record: Sus scrofa; test: Inhibition of porcine heart MDH using malic acid as substrate preincubated for 10 mins followed by substrate addition and measured after 5 mins by resazurin based fluorescence based assay; details: time 15.0 min
A673 = test: Cytotoxicity against human A673 cells assessed as reduction in cell viability after 48 hrs by CellTiter-Glo assay; type: functional, cell-based; details: A673, 48 h
MIA PaCa-2 = test: Cytotoxicity against human MIA PaCa-2 cells assessed as reduction in cell viability after 48 hrs by CellTiter-Glo assay; type: functional, cell-based; details: MIA PaCa-2, 48 h
[5] = target: T1, L-lactate dehydrogenase A chain; test: Inhibition of GS[HiBiT]GS-tagged LDHA (unknown origin) expressed in HEK-293T cells measured after 1 hr by […]; type: cell-based
Outline: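 HEK293T cells were transiently transfected for 24 h with CMV-driven LDHA carrying a C-terminal GS[HiBiT]GS tag, then reseeded at 2500 cells/well in DPBS with Ca/Mg and 1 g/L glucose. […] Cells were lysed with NP40, and 11S (100 nM final) plus furimazine was added.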

[6] = target: T1, L-lactate dehydrogenase A chain; test: Inhibition of recombinant human LDHA using sodium pyruvate as substrate preincubated for 5 mins followed by diaphorase/resazurin addition and measured after 20 mins by fluorescence based assay

Row | Compound | beta t1/2 [1] [min] | IC50 [2] [µM] | IC50 [3] [µM] | inhibition [4] | inhibition (Sus scrofa) | IC50 (A673) [µM] | IC50 (MIA PaCa-2) [µM] | IC50 [5] [µM] | IC50 [6] [µM] | IC50 ([2]; mia paca-2) [µM] | IC50 ([3]; a673) [µM]
1 | NS(=O)(=O)c1ccc(Cc2c(-c3cccc(-c4ccccc4)c3)nn(-c3nc(C(=O)O)cs3)c2CC2CC2)cc1 | 51 | – | – | – | – | – | – | – | – | – | –
2 | CC(C)(C)/C=C/c1cc(-c2nn(-c3nc(C(=O)O)cs3)c(CC3CC3)c2Cc2ccc(S(N)(=O)=O)c(F)c2)ccc1F | – | 0.255 | 0.361 | Active | inactive | 2.26 | 1.9 | 0.112 | 0.059 | – | –
3 | NS(=O)(=O)c1ccc(Cc2c(-c3cccc(-c4ccccc4)c3)nn(-c3nc(C(=O)O)cs3)c2C2CC2(F)F)cc1 (stereo not drawn) | – | 4.76 | 1.86 | Active | inactive | 24.4 | 17.7 | 2.53 | 0.036 | – | –
4 | Cc1ccc(C#Cc2cccc(-c3nn(-c4nc(C(=O)O)cs4)c(CCC4CC4)c3Cc3ccc(S(N)(=O)=O)c(F)c3)c2)o1 | – | 0.417 | 0.547 | Active | inactive | 0.137 | 0.137 | 0.095 | 0.052 | – | –
5 | NS(=O)(=O)c1ccc(Cc2c(-c3ccc(F)c(C#CC4CCC4)c3)nn(-c3nc(C(=O)O)cs3)c2CC2CC2)cc1F | – | 0.428 | 0.378 | Active | inactive | 0.593 | 0.573 | 0.133 | 0.023 | – | –
6 | Cc1cnc(C#Cc2cccc(-c3nn(-c4nc(C(=O)O)cs4)c(CC4CC4)c3Cc3ccc(S(N)(=O)=O)c(F)c3)c2)s1 | – | 0.487 | 0.527 | Active | inactive | 0.309 | 0.36 | 0.09 | 0.017 | – | –
7 | NS(=O)(=O)c1ccc(Cc2c(-c3cccc(-c4ccccc4)c3)nn(-c3nc(C(=O)O)cs3)c2CC(F)(F)F)cc1 | – | 19.4 | 9.72 | Active | inactive | 0.148 | 3.17 | 15.8 | 0.274 | – | –
8 | NS(=O)(=O)c1ccc(Cc2c(-c3ccc(F)c(C#CC4CC4)c3)nn(-c3nc(C(=O)O)cs3)c2CC2CC2)cc1F | – | 0.554 | 0.695 | Active | inactive | 0.132 | 0.323 | 0.1 | 0.009 | – | –
9 | NS(=O)(=O)c1ccc(Cc2c(-c3cccc(C#Cc4ccc(C(F)F)s4)c3)nn(-c3nc(C(=O)O)cs3)c2CC2CC2)cc1F | – | 0.286 | 0.345 | Active | inactive | 0.528 | 0.528 | 0.134 | 0.154 | – | –
10 | NS(=O)(=O)c1ccc(Cc2c(-c3ccc(F)c(-c4ccccc4)c3)nn(-c3nc(C(=O)O)cs3)c2CC2CC2)cc1 | – | 1.22 | 0.835 | Active | inactive | 2.65 | 8.45 | 0.401 | 0.023 | – | –
11 | Cc1nc(C#Cc2cccc(-c3nn(-c4nc(C(=O)O)cs4)c(CC4CC4)c3Cc3ccc(S(N)(=O)=O)c(F)c3)c2)cs1 | – | – | – | Active | inactive | 0.347 | 0.471 | 0.101 | 0.013 | 1.18 | 1.17
12 | Cc1ncc(C#Cc2cccc(-c3nn(-c4nc(C(=O)O)cs4)c(CCC4CC4)c3Cc3ccc(S(N)(=O)=O)c(F)c3)c2)s1 | – | 0.334 | 0.434 | Active | inactive | 0.218 | 0.218 | 17.8 | 0.024 | – | –
13 | NS(=O)(=O)c1ccc(Cc2c(-c3cccc(C#Cc4ccc(C(F)(F)F)s4)c3)nn(-c3nc(C(=O)O)cs3)c2CC2CC2)cc1F | – | 0.337 | 0.485 | Active | inactive | 0.833 | 0.803 | 0.113 | 0.434 | – | –
14 | N#CC#Cc1cc(-c2nn(-c3nc(C(=O)O)cs3)c(CC3CC3)c2Cc2ccc(S(N)(=O)=O)c(F)c2)ccc1F | – | 4.4 | 4.01 | Active | inactive | > 30 | > 30 | 0.474 | 0.015 | – | –
15 | NS(=O)(=O)c1ccc(Cc2c(-c3ccc(F)c(C#CC(F)F)c3)nn(-c3nc(C(=O)O)cs3)c2CC2CC2)cc1F | – | 0.741 | 0.937 | Active | inactive | 1.48 | 1.33 | 0.163 | 0.015 | – | –
16 | CC(F)C#Cc1cc(-c2nn(-c3nc(C(=O)O)cs3)c(CC3CC3)c2Cc2ccc(S(N)(=O)=O)c(F)c2)ccc1F (stereo not drawn) | – | 0.822 | 0.8 | Active | inactive | 1.13 | 1.02 | 0.127 | 0.014 | – | –
17 | NS(=O)(=O)c1ccc(Cc2c(-c3ccc(F)c(C#Cc4cccs4)c3)nn(-c3nc(C(=O)O)cs3)c2CC2CC2)cc1F | – | 0.307 | 0.438 | Active | inactive | 0.265 | 0.268 | 0.089 | 0.032 | – | –
18 | CC(C)(C)C#Cc1cc(-c2nn(-c3nc(C(=O)O)cs3)c(CC3CC3)c2Cc2ccc(S(N)(=O)=O)c(F)c2)ccc1F | – | 0.137 | 0.141 | Active | inactive | 0.935 | 0.845 | 0.075 | 0.016 | – | –
19 | NS(=O)(=O)c1ccc(Cc2c(-c3cccc(-c4ccccc4)c3)nn(-c3nc(C(=O)O)cs3)c2CCC2CC2)cc1 | – | 0.804 | 0.509 | Active | inactive | 1.96 | 6.2 | 0.727 | 0.036 | – | –
20 | NS(=O)(=O)c1ccc(Cc2c(-c3cccc(C#CC4CCCC4)c3)nn(-c3nc(C(=O)O)cs3)c2CC2CC2)cc1F | – | 0.281 | 0.298 | Active | inactive | 0.419 | 0.377 | 0.089 | 0.047 | – | –
21 | CCCCC#Cc1cc(-c2nn(-c3nc(C(=O)O)cs3)c(CC3CC3)c2Cc2ccc(S(N)(=O)=O)c(F)c2)ccc1F | – | 0.298 | 0.405 | Active | inactive | 0.773 | 0.845 | 0.106 | 0.05 | – | –
22 | NS(=O)(=O)c1ccc(Cc2c(-c3ccc(F)c(/C=C/C4CC4)c3)nn(-c3nc(C(=O)O)cs3)c2CC2CC2)cc1F | – | 0.231 | 0.32 | Active | inactive | 0.833 | 0.837 | 0.134 | 0.015 | – | –
23 | NS(=O)(=O)c1ccc(Cc2c(-c3cccc(-c4ccccc4)c3)nn(-c3nc(C(=O)O)cs3)c2C2(C(F)(F)F)CC2)cc1 | – | 12.8 | 20.2 | Active | inactive | > 30 | > 30 | 0.303 | 4.1 | – | –
24 | Cc1ncc(C#Cc2cccc(-c3nn(-c4nc(C(=O)O)cs4)c(CC4CC4)c3Cc3ccc(S(N)(=O)=O)c(F)c3)c2)s1 | – | 0.72 | 0.713 | Active | inactive | 0.532 | 0.641 | 0.038 | 0.043 | – | –
25 | NS(=O)(=O)c1ccc(Cc2c(-c3cccc(-c4ccccc4)c3)nn(-c3nc(C(=O)O)cs3)c2CC2CC2)cc1F | – | 0.867 | 0.613 | Active | inactive | 1.14 | 3.38 | 0.15 | 0.025 | – | –

— ChEMBL document CHEMBL4665801, “Pyrazole-Based Lactate Dehydrogenase Inhibitors with Optimized Cell Activity and Pharmacokinetic Properties” (J Med Chem, 2020)
